Compound activity deposited in PubChem by several laboratories.
PTEN del growth = PTEN-deleted cell growth suppression. viability, % at 10 µM. 140,000 tested, 1.2% active. HCT116 PTEN-null viability, CellTiter-Glo, 60 h; active compounds read low;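 active means viability at or below a set limit, 4 SD under the median of all tested compounds, cut at about 3.7% in these data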;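 further: PTEN knockout HCT116 line with beta catenin targeted HCT116 as companion control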
Dynein transport = dynein cargo transport inhibition. 3617.4 mouse cells, GR-EGFP nuclear translocation imaging; test concentration mostly 20 µM; stimulated with dexamethasone, 1 µM; active compounds read low. z-score, hits read low. 220,000 tested, 0.47% active;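 active means plate z-score of nuclear minus cytoplasmic receptor signal below a set negative limit, without overly bright fluorescence or cell loss, cut at about -3.5 in these data, passing the limit was not always enough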;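 further: z-score of nuclear minus cytoplasmic ring GR-EGFP intensity difference per well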
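Buffer or medium: tet-free, stripped-serum medium; Also added: dexamethasone, 1.0 µM final; Technique: high-content fluorescence imaging after fixation; Times: 48 h induction, 1 h compound, 30 min dex at 37 °C; Read-out: per-cell GR-EGFP intensity, nucleus versus surrounding cytoplasmic ring, well-averaged.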
bCat KO growth = beta-catenin-lacking colon tumor cell growth suppression; HCT116 beta-catenin knockout viability, CellTiter-Glo, 60 h; active compounds read low; 140,000 tested, 1.5% active; viability, % at 10 µM;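 active means viability at or under a set limit, the compound median less 4 SD, cut at about 6% in these data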
Lmaj promast = Leishmania major promastigote growth inhibition; Leishmania major promastigotes, resazurin fluorescence viability; 200,000 tested, 9% active; inhibition, % at 10 µM; in the data active means inhibition above about 50%;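 further: promastigotes grown with compound for 44 hours at 28 °C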
Autophagy mod = modulators of autophagy; MEF GFP-LC3 puncta imaging; test concentration mostly 10 µM; 190,000 tested, 0.98% active; calls only at 10 µM (by protocol); AID 463193;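 active means percentage of spot-positive cells more than 3 SD above its plate mean, without a fluorescence outlier flag or 80% toxicity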
Numbers stand for hits; 0 = inactive; - = no result given; + = active, no number. Shown are actives, neighbours in structure and some others; about 9.2% of the full set was active somewhere.

SMILES | PTEN del growth | Dynein transport | bCat KO growth | Lmaj promast | Autophagy mod
O=C(CCCn1c(=S)[nH]c2cc3c(cc2c1=O)OCO3)N1CCN(c2ccc(Cl)cc2)CC1 | 0 | 0 | 0 | 56 | 0
CCOC(=O)C1=C(C)OC(N)=C(C#N)C1c1ccc(C)s1 (stereo not drawn) | - | 0 | - | 0 | 0
COc1ccc(Cn2nnnc2C(CC(C)C)N2CCN(c3ccccc3)CC2)cc1 (stereo not drawn) | 0 | 0 | 0 | 0 | 0
CC(=O)N1c2ccc3ccccc3c2C2C=CCC2C1c1ccc(Br)cc1 (stereo not drawn) | 0 | 0 | 0 | 97 | 0
COc1ccc2nc(SCC(=O)Nc3ccc4sc(C)nc4c3)c(C#N)cc2c1 | 0 | 0 | 0 | 0 | +
Cc1ccc(S(=O)(=O)c2ccc(Cl)cc2)cc1S(=O)(=O)NC(C)C(=O)O (stereo not drawn) | 0 | 0 | 0 | 52 | 0
COc1cc(S(=O)(=O)N(Cc2cccs2)CC2CCCO2)ccc1-n1cnnn1 (stereo not drawn) | 0 | 0 | 0 | 55 | 0
COC(=O)c1ccc(NC(=O)c2ccc(CN3CCOCC3)cc2)cc1 | 0 | 0 | 0 | 0 | 0
COc1ccc(C)cc1NC(=O)C(=O)NNC(=O)c1ccco1 | 0 | - | 0 | 0 | 0
COc1cc(OC)cc(C(=O)Nc2cccc(N3CCCC3)c2)c1 | 0 | 0 | 0 | 71.9 | 0
O=C(CCn1c(=O)oc2ccccc21)NCCN1CCc2ccccc2C1 | 0 | 0 | 0 | 0 | 0
O=C(Nc1nnc(C2CCCC2)s1)C1CCC1 | 0 | 0 | 0 | 0 | 0
CCOc1ccc(CCNC(=O)Cn2ccc3ccccc3c2=O)cc1OCC | - | 0 | - | 0 | 0
CC(C)N1CCC(N2CCN(Cc3nc4ccccc4s3)CC2CCO)CC1 (stereo not drawn) | - | 0 | - | - | -
COc1cc(/C=C(\C#N)C(=O)NC2CCCCC2C)ccc1OS(=O)(=O)c1ccc(C)cc1 (stereo not drawn) | 1.0 | 0 | 0.8 | 100 | 0
c1ccc(Cc2noc(CN3CCCN(C4Cc5ccccc5C4)CC3)n2)cc1 | - | 0 | - | 92.4 | 0
O=C(COC(=O)C1=COCCO1)NC(=O)c1ccc(OC(F)F)cc1 | - | 0 | - | 0 | 0
Cc1c(N2C(=O)C3C4C=CC(C5CC45)C3C2=O)c(=O)n(-c2ccccc2)n1C (stereo not drawn) | - | 0 | - | - | -
COc1ccc(CNCC(O)(c2ccccc2)c2ccc(Cl)cc2)cc1 (stereo not drawn) | 0 | - | 0 | 0 | 0
COc1ccc(CN2CCN(CCc3ccccc3)C(CCO)C2)c(O)c1 (stereo not drawn) | - | 0 | - | 87 | 0
CSCCC(NC(=O)c1ccccc1C)C(=O)O (stereo not drawn) | - | 0 | - | 0 | 0
CCN(CC)CCn1cnc2c([nH]c3cccc(OC)c32)c1=O | 0 | 0 | 0 | 0 | 0
O=Cc1sc([O-])nc1-[n+]1ccc2ccccc2c1 | - | 0 | - | - | -
Cc1c(C(=O)NC(C(C)C)C(C)C)cccc1[N+](=O)[O-] | 0 | 0 | 0 | 0 | 0
CC(=O)c1cc2c(cc1NC(=O)c1c(-c3ccccc3)noc1C)OCO2 | 0 | 0 | 0 | 0 | 0
SMILES | PTEN del growth | Dynein transport | bCat KO growth | Lmaj promast | Autophagy mod
Fc1ccc(Nc2nc(-c3ccncc3)nc3ccccc23)cc1F | 0 | 0 | 0 | 81.0 | 0
N#Cc1ccccc1NC(=O)C1CC(=O)N(c2ccc3c4c(cccc24)CC3)C1 (stereo not drawn) | 0 | 0 | 0 | 57 | 0
CCOC(=O)c1ccc(-n2c(C)ccc2C)cc1 | 0 | 0 | 0 | 0 | 0
CC1CCc2onc(C(=O)NCc3ccco3)c2C1 (stereo not drawn) | - | 0 | - | 0 | 0
Cc1cc(C(=O)c2ccccc2)c(NC(=O)CCl)s1 | 0 | 0 | 0 | 99.7 | 0
COc1ccc(OCCC(=O)NCC23CC4CC(CC(C4)C2)C3)cc1 | - | 0 | - | 97 | 0
COC(=O)c1sccc1NC(=O)CC1C(=O)NCCN1C(=O)Nc1ccc(C(F)(F)F)cc1 (stereo not drawn) | - | 0 | - | - | -
CCN(CC(=O)Nc1ccc(OC)cc1)C(=O)c1ccc([N+](=O)[O-])cc1 | - | 0 | - | 0 | 0
CCc1cccc2c(C(=O)CCl)c[nH]c12 | 0 | 0 | 0 | 58 | 0
CCNc1nc(N2CCCC2)nc(N2CCCC2)n1 | - | 0 | - | 73 | 0
CCOCCOc1nc(C)cc(C)c1S(=O)(=O)c1ccccc1C | - | 0 | - | 0 | 0
Cc1nnc2n(c1=O)N=C(c1ccc(Cl)cc1)CS2 | 0 | 0 | 0 | 80.5 | 0
Cc1cccc(C(=O)Oc2ccccc2/C=N/Nc2ccc([N+](=O)[O-])cc2)c1 | 0 | 0 | 0 | 98.1 | 0
COc1ccc(C(=S)N2CCN(C)CC2)cc1Br | 0 | 0 | 0 | 92 | 0
COc1ccc(Nc2ncc(C(=O)N3CCC(C(N)=O)CC3)c3ccccc23)cc1 | 0 | 0 | 0 | 0 | 0
Cc1[nH]c2ccccc2c1NC(=O)CN1CCN(c2cccc(C(F)(F)F)c2)CC1 | 0 | 0 | 0 | 0 | 0
COc1cc2c(cc1NC(=O)CSc1nnc(Cc3cccs3)n1C)oc1ccccc12 | 0 | 0 | 0 | 0 | 0
COc1ccc(C2C(CN3CCOCC3)C(=O)N2c2ccccc2)cc1 (stereo not drawn) | - | 0 | - | 0 | 0
O=C(CCS(=O)(=O)c1ccccc1)Nc1nc(-c2ccccn2)cs1 | - | 0 | - | 92.1 | 0
Cc1ccc(CC2CC(=O)N(CCc3ccc4c(c3)OCO4)C2=O)cc1 (stereo not drawn) | 0 | 0 | 0 | 60 | 0
COC(=O)C(CC(C)C)Oc1ccc2c(C)cc(=O)oc2c1 (stereo not drawn) | 0 | 0 | 0 | 85.5 | 0
CCOc1ccc(CN2CCN(Cc3[nH]c4ccc(OC)cc4c3C)CC2CCO)cc1 (stereo not drawn) | - | 0 | - | 56.5 | 0
CN(C)c1ccc(/C=C/c2cc[n+]([O-])cc2)cc1 | 0 | 0 | 0 | 0 | 0
c1ccc(C2=Nn3c(nnc3-c3cc(-c4ccccc4)n[nH]3)SC2)cc1 | 0 | 0 | 0 | 63.1 | 0
CCc1c(C)nc2cc(-c3ccc(OC)cc3)[nH]n2c1=O | 0 | 0 | 0 | 58 | 0
SMILES | PTEN del growth | Dynein transport | bCat KO growth | Lmaj promast | Autophagy mod
COc1cccc(/C=N/NC(=O)c2ccccc2N(Cc2ccccc2)S(=O)(=O)c2ccccc2)c1OC | 0 | 0 | 0 | 91 | 0
O=C(Nc1nnc(-c2cccnc2)o1)c1cccc(Cl)c1 | - | 0 | - | 54.8 | 0
CCCC(c1nnnn1Cc1ccc(F)cc1)N1CCN(C2CCCCC2)CC1 (stereo not drawn) | 0 | 0 | 0 | 71.6 | 0
COc1cc(NC(=O)CN2CCCCC2)c(C)cc1[N+](=O)[O-] | 0 | 0 | 0 | 0 | 0
COC(=O)c1ccc(C2NC(=S)N(c3ccccc3)C(C)=C2C(=O)Nc2ccccc2OC)cc1 (stereo not drawn) | 0 | 0 | 0 | 72.1 | 0
CC[n+]1ccc(/C=C2\Sc3ccccc3N2CCCS(=O)(=O)[O-])c2ccccc21 | - | 0 | - | 0 | 0
CCN(CC)CCNCc1ccc(Br)cc1OCC(=O)NCc1ccccc1 | - | 0 | - | 0 | 0
